Laboratory results from ChEMBL document CHEMBL3526053, “Species-dependent uptake of glycylsarcosine but not oseltamivir in Pichia pastoris expressing the rat, mouse, and human intestinal peptide transporter PEPT1” (Drug Metab Dispos, 2012).

Columns and labels:
Komagataella pastoris [1] = assay: Stability in Pichia pastoris GS115 expressing human recombinant PEPT1 at 5 uM measured for up to 30 mins by HPLC analysis; format: ADME, organism-based; conditions: 0.5 h
Procedure, shortened: (§1)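 [14C]oseltamivir 5.0 µM with [14C]PEG200 5.0 µM internal standard was incubated with induced GS115 cells (vector, human, mouse or rat PEPT1) at 24°C, pH 6.5, for up to 30 min. Reactions were quenched with 20% trichloroacetic acid and centrifuged at 4°C. Supernate was analysed by HPLC with radiochemical detection; retention 14.9 min for oseltamivir, 3.6 min for PEG200. n=6.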

[2] = target: T1, Solute carrier family 15 member 1 (Mus musculus, UniProt Q9JIP7); assay: Inhibition of mouse recombinant PEPT1 expressed in Pichia pastoris GS115 assessed as [3H]GlySar uptake after 30s by dual-channel liquid scintillation counting analysis
T1 sequence (Q9JIP7 whole entry): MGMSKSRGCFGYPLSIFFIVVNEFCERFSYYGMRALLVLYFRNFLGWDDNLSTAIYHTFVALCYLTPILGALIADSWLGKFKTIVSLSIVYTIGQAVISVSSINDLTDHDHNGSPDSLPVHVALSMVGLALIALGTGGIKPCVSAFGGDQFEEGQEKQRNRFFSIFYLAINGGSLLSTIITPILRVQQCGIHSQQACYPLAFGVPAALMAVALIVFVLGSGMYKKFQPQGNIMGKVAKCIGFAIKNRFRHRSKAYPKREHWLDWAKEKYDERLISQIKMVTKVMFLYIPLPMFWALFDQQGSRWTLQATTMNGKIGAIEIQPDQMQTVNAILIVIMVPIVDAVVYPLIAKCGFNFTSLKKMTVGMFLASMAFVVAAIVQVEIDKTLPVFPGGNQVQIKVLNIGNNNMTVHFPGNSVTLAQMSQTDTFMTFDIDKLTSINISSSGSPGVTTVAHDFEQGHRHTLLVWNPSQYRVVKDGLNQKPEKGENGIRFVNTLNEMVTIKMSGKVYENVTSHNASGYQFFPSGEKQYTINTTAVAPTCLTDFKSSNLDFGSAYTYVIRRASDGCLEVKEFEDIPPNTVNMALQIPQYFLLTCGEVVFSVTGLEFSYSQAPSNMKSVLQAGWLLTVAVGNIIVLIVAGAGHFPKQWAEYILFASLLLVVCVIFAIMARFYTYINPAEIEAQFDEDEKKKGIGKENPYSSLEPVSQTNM

[3] = target: T2, Solute carrier family 15 member 1 (Homo sapiens, UniProt P46059); assay: Drug uptake in Pichia pastoris GS115 expressing human recombinant PEPT1 at 0 degC measured immediately after drug addition by dual-channel liquid scintillation counting analysis; format: ADME
T2 sequence (P46059 whole entry): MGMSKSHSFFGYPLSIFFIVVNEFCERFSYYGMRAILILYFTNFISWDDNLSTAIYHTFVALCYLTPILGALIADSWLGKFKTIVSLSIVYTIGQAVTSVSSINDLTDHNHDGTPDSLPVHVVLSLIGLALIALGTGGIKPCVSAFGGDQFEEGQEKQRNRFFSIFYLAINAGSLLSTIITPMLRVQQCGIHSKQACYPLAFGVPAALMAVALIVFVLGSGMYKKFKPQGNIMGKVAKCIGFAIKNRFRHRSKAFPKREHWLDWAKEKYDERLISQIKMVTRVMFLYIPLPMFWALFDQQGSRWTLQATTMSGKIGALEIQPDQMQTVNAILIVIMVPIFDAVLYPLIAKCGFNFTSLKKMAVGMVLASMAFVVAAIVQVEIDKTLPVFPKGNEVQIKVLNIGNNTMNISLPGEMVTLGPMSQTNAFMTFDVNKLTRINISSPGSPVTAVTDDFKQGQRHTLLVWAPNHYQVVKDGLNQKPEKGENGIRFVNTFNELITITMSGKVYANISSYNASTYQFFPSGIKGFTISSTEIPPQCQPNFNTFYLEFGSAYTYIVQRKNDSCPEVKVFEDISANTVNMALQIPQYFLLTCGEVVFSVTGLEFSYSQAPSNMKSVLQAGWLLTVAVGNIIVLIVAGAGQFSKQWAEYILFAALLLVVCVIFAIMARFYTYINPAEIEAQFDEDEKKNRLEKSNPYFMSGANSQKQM
Procedure, shortened: (§2)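 Nonspecific binding of 5.0 µM [14C]oseltamivir is measured at 0°C in pH 6.5 phosphate buffer. The incubation is quenched immediately after adding the drug to the methanol-induced yeast suspension. Bound radioactivity is counted by liquid scintillation and expressed as pmol/OD600. Mean ± SE (n=6).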

Komagataella pastoris [4] = assay: Stability in Pichia pastoris GS115 at 5 uM measured for up to 30 mins by HPLC analysis; format: ADME, organism-based; conditions: 0.5 h; procedure, shortened: as §1
[5] = target: T2, Solute carrier family 15 member 1; assay: Inhibition of human recombinant PEPT1 expressed in Pichia pastoris GS115 assessed as [3H]GlySar uptake after 30s by dual-channel liquid scintillation counting analysis
Komagataella pastoris [6] = assay: Stability in Pichia pastoris GS115 expressing rat recombinant PEPT1 at 5 uM measured for up to 30 mins by HPLC analysis; format: ADME, organism-based; conditions: 0.5 h; procedure, shortened: as §1
[7] = target: T1, Solute carrier family 15 member 1; assay: Drug uptake in Pichia pastoris GS115 expressing mouse recombinant PEPT1 at 0 degC measured immediately after drug addition by dual-channel liquid scintillation counting analysis; format: ADME; procedure, shortened: as §2
Komagataella pastoris [8] = assay: Stability in Pichia pastoris GS115 expressing mouse recombinant PEPT1 at 5 uM measured for up to 30 mins by HPLC analysis; format: ADME, organism-based; conditions: 0.5 h; procedure, shortened: as §1
[9] = target: T3, Solute carrier family 15 member 1 (Rattus norvegicus, UniProt P51574); assay: Inhibition of rat recombinant PEPT1 expressed in Pichia pastoris GS115 assessed as [3H]GlySar uptake after 30s by dual-channel liquid scintillation counting analysis
T3 sequence (P51574 whole entry): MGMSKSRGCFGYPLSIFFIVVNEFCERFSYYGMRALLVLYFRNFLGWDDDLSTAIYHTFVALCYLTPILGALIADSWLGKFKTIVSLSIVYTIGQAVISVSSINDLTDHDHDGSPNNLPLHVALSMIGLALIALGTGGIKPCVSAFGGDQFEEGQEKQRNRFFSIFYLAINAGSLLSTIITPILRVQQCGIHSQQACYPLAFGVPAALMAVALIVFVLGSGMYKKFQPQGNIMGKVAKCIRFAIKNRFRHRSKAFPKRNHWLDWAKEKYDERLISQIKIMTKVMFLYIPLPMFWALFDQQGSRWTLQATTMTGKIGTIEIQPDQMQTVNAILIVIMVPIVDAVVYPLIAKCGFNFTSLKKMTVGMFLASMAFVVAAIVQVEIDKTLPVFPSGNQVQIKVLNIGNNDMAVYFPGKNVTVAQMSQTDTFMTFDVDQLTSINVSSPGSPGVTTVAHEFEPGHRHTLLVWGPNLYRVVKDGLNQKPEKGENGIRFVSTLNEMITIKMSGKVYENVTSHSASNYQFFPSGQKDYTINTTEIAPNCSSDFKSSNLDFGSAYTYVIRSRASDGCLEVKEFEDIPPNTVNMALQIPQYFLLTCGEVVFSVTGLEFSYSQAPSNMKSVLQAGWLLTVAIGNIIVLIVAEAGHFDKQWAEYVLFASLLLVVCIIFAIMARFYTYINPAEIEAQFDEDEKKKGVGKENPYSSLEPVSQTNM

[10] = Protein binding in human at 50 to 500 mg, po bid; conditions: plasma
[11] = target: T3, Solute carrier family 15 member 1; assay: Drug uptake in Pichia pastoris GS115 expressing rat recombinant PEPT1 at 0 degC measured immediately after drug addition by dual-channel liquid scintillation counting analysis; format: ADME; procedure, shortened: as §2

In the case of `CCOC(=O)C1=C[C@@H](OC(CC)CC)[C@H](NC(C)=O)[C@@H](N)C1.O=P(O)(O)O` [OSELTAMIVIR PHOSPHATE], the Stability (Komagataella pastoris [1]) is reported as “Stable”, the IC50 [2] is reported as 10.7 mM and the Drug uptake [3] is reported as 0.2 pmol/OD. The Stability (Komagataella pastoris [4]) was “Stable”, the IC50 [5] was 27.4 mM and the Stability (Komagataella pastoris [6]) was “Stable”. For the same compound, the Drug uptake [7] was 0.2 pmol/OD, the Stability (Komagataella pastoris [8]) was “Stable” and the IC50 [9] was 18.3 mM. The fraction unbound [10] was 0.58 and the Drug uptake [11] was 0.2 pmol/OD.
